Experimental findings from ChEMBL document CHEMBL1123724, “A novel synthesis of colchicide and analogues from thiocolchicine and congeners: reevaluation of colchicide as a potential antitumor agent” (1987) are described below.

Assay [1] has as its system Mus musculus. The assay is described as follows: In vivo antitumor activity against P388 mouse leukemia and minimum affective dose (MED) which produced a T/C greater than the threshold value of 125 was reported. It counts as functional. As to conditions: read-out: MED. In short, it runs like this: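 P388 leukemia cells implanted intraperitoneally in mice. Drug given ip once daily for 9 days (QD1 × 9). T/C = median survival time of treated animals / median survival time of untreated controls × 100. Minimum effective dose is the lowest dose (mg/kg) giving T/C above the threshold of 125. Reported dose levels are those with the highest T/C.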

For assay [2], the system named is Mus musculus. As to the kind of experiment: In vivo antitumor activity against P388 mouse leukemia expressed as T/C (median survival time of treated animals / median survival time of untreated controls x 100) at a dose of 0.32 mg/kg. It is filed as functional. In short, it runs like this: (§1)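 P388 leukemia implanted ip in mice, with ip dosing on a QD1 × 9 schedule. Read-out is T/C = median survival of treated animals / median survival of untreated controls × 100. Activity requires duplicate tests giving T/C ≥120%.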

Assay [3] concerns Mus musculus. As to the kind of experiment: In vivo antitumor activity against P388 mouse leukemia expressed as T/C (median survival time of treated animals / median survival time of untreated controls x 100) at a dose of 12.5 mg/kg. It counts as functional. The method, boiled down:
as §1

For assay [4], the system named is Mus musculus. The assay is described as follows: In vivo antitumor activity against P388 mouse leukemia expressed as T/C (median survival time of treated animals / median survival time of untreated controls x 100) at a dose of 0.18 mg/kg. It counts as functional. In short, it runs like this: as §1
For assay [5], the target named is Tubulin beta chain (Bos taurus) (UniProt Q6B856). As to conditions: at 25 µM.
Assay [6] has as its system Mus musculus. As to the kind of experiment: In vivo antitumor activity against P388 mouse leukemia expressed as T/C (median survival time of treated animals / median survival time of untreated controls x 100) at a dose of 0.5 mg/kg. It is filed as functional. In short, it runs like this:
as §1

In assay [7] the test system is Mus musculus. The assay is described as follows: In vivo antitumor activity against P388 mouse leukemia expressed as T/C (median survival time of treated animals / median survival time of untreated controls x 100) at a dose of 0.94 mg/kg. It is filed as functional. In short, it runs like this: as §1
Assay [8] has as its system Mus musculus. The assay is described as follows: In vivo antitumor activity against P388 mouse leukemia expressed as T/C (median survival time of treated animals / median survival time of untreated controls x 100) at a dose of 3.12 mg/kg. It counts as functional. In short, it runs like this:
as §1

Structures are written as SMILES. Bounds are passed on as bounds.

Sequence of Tubulin beta chain (Bos taurus) (Q6B856 whole entry): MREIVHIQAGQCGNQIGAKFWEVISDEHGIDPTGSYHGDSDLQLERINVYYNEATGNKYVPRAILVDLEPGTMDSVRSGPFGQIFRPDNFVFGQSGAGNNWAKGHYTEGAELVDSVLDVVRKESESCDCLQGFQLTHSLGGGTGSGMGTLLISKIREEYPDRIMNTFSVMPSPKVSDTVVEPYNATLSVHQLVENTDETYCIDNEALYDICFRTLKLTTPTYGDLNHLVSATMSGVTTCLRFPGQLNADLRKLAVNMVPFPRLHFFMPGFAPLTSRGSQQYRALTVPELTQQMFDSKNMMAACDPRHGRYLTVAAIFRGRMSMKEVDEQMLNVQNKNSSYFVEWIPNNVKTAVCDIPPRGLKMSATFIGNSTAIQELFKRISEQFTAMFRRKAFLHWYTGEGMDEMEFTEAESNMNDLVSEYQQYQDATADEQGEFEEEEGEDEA

Consider `CNc1ccc2c(cc1=O)[C@@H](NC(C)=O)CCc1cc(OC)c(OC)c(OC)c1-2`, for which the minimal effective dose in assay [1] worked out at 0.04 mg/kg. The compound further yielded a T/C in assay [2] of 166.

Regarding `COc1cc2c(c(OC)c1OC)-c1ccc(SCc3ccccc3)c(=O)cc1[C@@H](NC(C)=O)CC2`, the minimal effective dose in assay [1] amounted to 3.12 mg/kg. This compound returned a T/C in assay [3] of 214.

`COc1cc2c(c(OC)c1OC)-c1ccc(SC)c(=O)cc1[C@@H](NC(C)=O)CC2` [THIOCOLCHICINE]: the minimal effective dose in assay [1] came out at 0.05 mg/kg. In assay [4], this compound yielded a T/C of 193.

Regarding `COc1cc2c(c(OC)c1O)-c1cccc(=O)cc1[C@@H](NC(C)=O)CC2`, the Tubulin binding in assay [5] is 26%.

`COc1cc2c(c(OC(C)=O)c1OC)-c1cccc(=O)cc1[C@@H](NC(C)=O)CC2` gave a Tubulin binding in assay [5] of 0%.

Take `COc1cc2c(c(OC)c1OC)-c1ccc(OC)c(=O)cc1[C@@H](NC(C)=O)CC2` [COLCHICINE]: in assay [1], the minimal effective dose was determined as 0.06 mg/kg. The T/C in assay [6] is 245.

Take `COc1cc2c(c(O)c1OC)-c1cccc(=O)cc1[C@@H](NC(C)=O)CC2`: in assay [5], the Tubulin binding turned out to be 0%.

`COc1c2c(cc3c1-c1ccc(OC)c(=O)cc1[C@@H](NC(C)=O)CC3)OCO2`: in assay [1], the minimal effective dose was over 0.4 mg/kg. This compound showed a T/C in assay [7] of 166.

`COc1c2c(cc3c1-c1cccc(=O)cc1[C@@H](NC(C)=O)CC3)OCO2`: the Tubulin binding in assay [5] was 0%.

For the compound `CCN(CC)c1ccc2c(cc1=O)[C@@H](NC(C)=O)CCc1cc(OC)c(OC)c(OC)c1-2`, the T/C in assay [8] is given as 216. In addition, in assay [1], the minimal effective dose turned out to be 0.39 mg/kg.
